Assay results published in ChEMBL document CHEMBL1150125, “Antiplasmodial activity of alkaloids from various strychnos species” (J Nat Prod, 2002).

Key:
Plasmodium falciparum [1] = assay: Antiplasmodial activity against chloroquine-sensitive Plasmodium falciparum FCA 20/ Ghana at 50 uM; details: read-out: INH
Plasmodium falciparum [2] = assay: Antiplasmodial activity against chloroquine-resistant Plasmodium falciparum W2/Indochina by [3H]hypoxanthine uptake; format: functional, organism-based
Procedure, shortened: (§1)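 Asexual erythrocytic stages kept in continuous culture (Trager and Jensen method). Each sample run as eight 4-fold dilutions, final 20 to 0.0012 µg/mL, in duplicate. IC50 and IC90 derived; number of independent experiments per value given separately.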

[3] = Selectivity index, ratio of IC50 for human HCT116 cells to IC50 for chloroquine-resistant Plasmodium falciparum W2/Indochina; format: toxicity, cell-based, HCT-116; details: HCT116 cells versus Plasmodium falciparum W2/Indochina, read-out: Ratio IC50
Procedure, shortened: (§2)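 Selectivity index = IC50 in HCT-116 cells / IC50 in P. falciparum. Cell IC50: 5000 HCT-116 cells per well with drug, DMSO controls, 72 h incubation, then WST-1 for 30 min at 37 °C. Absorbance read against a cell-free blank and expressed as percent of control. Two independent experiments, each in triplicate, means ± SEM.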

HCT-116 = assay: Cytotoxicity against human HCT116 cells after 72 hrs by WST1 assay; format: cell-based; details: HCT-116, 72 h
Procedure, shortened: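 HCT-116 colon cancer cells were seeded at 5000 per well in medium containing the test drugs, with matched DMSO controls. After 72 h, WST-1 was added for 30 min at 37 °C. Absorbance was read against a cell-free medium plus WST-1 blank and expressed as percent of control. Two independent experiments were run, each in triplicate, and means ± SEM were calculated.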

[4] = Selectivity index, ratio of IC50 for human HCT116 cells to IC50 for moderately chloroquine-resistant Plasmodium falciparum FCB1-R/Colombia; format: toxicity, cell-based, HCT-116; details: HCT116 cells versus Plasmodium falciparum FCB1-R/Colombia, read-out: Ratio IC50; procedure, shortened: as §2
[5] = Selectivity index, ratio of IC50 for human HCT116 cells to IC50 for chloroquine-sensitive Plasmodium falciparum FCA 20/ Ghana; format: toxicity, cell-based, HCT-116; details: HCT116 cells versus Plasmodium falciparum FCA 20/Ghana, read-out: Ratio IC50; procedure, shortened: as §2
Plasmodium falciparum [6] = assay: Antiplasmodial activity against chloroquine-sensitive Plasmodium falciparum FCA 20/ Ghana by [3H]hypoxanthine uptake; format: functional, organism-based; procedure, shortened: as §1
Plasmodium falciparum [7] = assay: Antiplasmodial activity against chloroquine-resistant Plasmodium falciparum FCB1-R/Colombia by [3H]hypoxanthine uptake; format: functional, organism-based; procedure, shortened: as §1
[8] = Plasmodium falciparum, W2/Indochina
[9] = Plasmodium falciparum, FCA 20/ Ghana
[10] = Plasmodium falciparum, FCB1-R/Colombia

## CC [ETHANE]
Plasmodium falciparum [1]
  inhibition at 50 µM: < 30%

## CC[C@H]1CN2CCC3c4ccc(O)c([C@@H]5CCCN5C)c4NC3[C@@H]2C[C@@H]1C[C@H]1c2[nH]c3ccccc3c2CCN1C (stereo partly specified) [ISOSTRYCHNOPENTAMINE]
Plasmodium falciparum [2]; [8]
  IC50: 152 nM
  IC90: 628 nM
[3]
  selectivity ratio: 49.1
HCT-116
  IC50: 7470 nM
[4]
  selectivity ratio: 71.8
[5]
  selectivity ratio: 62.3
Plasmodium falciparum [6]; [9]
  IC50: 120 nM
  IC90: 450 nM
Plasmodium falciparum [7]; [10]
  IC50: 104 nM
  IC90: 386 nM

## C/C=C1\CN2CC[C@]34c5ccccc5N5[C@@H]6O[C@H]([C@H]([C@H]53)[C@H]1C[C@H]24)N1c2ccccc2[C@]23CCN4C/C(=C/C)[C@H](C[C@H]42)[C@H]6[C@H]13 (stereo in doubt; 52) [MATOPENSINE]
Plasmodium falciparum [2]
  IC50: 243 nM
  IC90: 7740 nM
[3]
  selectivity ratio: 49.5
HCT-116
  IC50: 12000 nM
[4]
  selectivity ratio: 33.1
[5]
  selectivity ratio: 9.59
Plasmodium falciparum [6]
  IC50: 1250 nM
  IC90: 6630 nM
Plasmodium falciparum [7]
  IC50: 362 nM
  IC90: 4110 nM

## CC[C@H]1CN2CCC3c4ccccc4NC3[C@H]2C[C@@H]1C[C@@H]1NCCc2c1[nH]c1ccccc21 (stereo partly specified) [OCHROLIFUANINE E]
Plasmodium falciparum [2]; [8]
  IC50: 1900 nM
  IC90: 6760 nM
[3]
  selectivity ratio: 3
HCT-116
  IC50: 5700 nM
[4]
  selectivity ratio: 8.12
[5]
  selectivity ratio: 20.7
Plasmodium falciparum [6]; [9]
  IC50: 276 nM
  IC90: 1490 nM
Plasmodium falciparum [7]; [10]
  IC50: 702 nM
  IC90: 2420 nM

## O=C1C[C@@H]2OCC=C3CN4[C@@H](C5=C[C@@H]6[C@@H]7N(C5=O)c5ccccc5[C@@]75CCN7C/C(=C/CO)[C@@H]6C[C@H]75)C[C@]56c7ccccc7N1[C@H]5[C@@H]2[C@H]3C[C@H]46 [STRYCHNOGUCINE B]
Plasmodium falciparum [2]; [8]
  IC50: 85 nM
  IC90: 358 nM
[3]
  selectivity ratio: 176
HCT-116
  IC50: 15000 nM
[4]
  selectivity ratio: 28.3
[5]
  selectivity ratio: 24.3
Plasmodium falciparum [6]; [9]
  IC50: 617 nM
  IC90: 3790 nM
Plasmodium falciparum [7]; [10]
  IC50: 529 nM
  IC90: 2240 nM
